The results in this text go back to ChEMBL document CHEMBL4196121, “Meridianin D Analogues Display Antibiofilm Activity against MRSA and Increase Colistin Efficacy in Gram-Negative Bacteria” (ACS Med Chem Lett, 2018).

The test system of data set [1] is Acinetobacter baumannii. Put plainly: Potentiation of colistin-induced antimicrobial activity against Acinetobacter baumannii isolate 4106 assessed as fold reduction in colistin MIC after 16 hrs by broth microdilution assay. Format: functional. The procedure, abridged: (§1)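 Analogue at a fixed 60 μM unless otherwise noted, combined with colistin against the Gram-negative strain. Potentiation is read as the fold reduction in colistin MIC relative to colistin alone. A. baumannii 3941/4106 and K. pneumoniae C3/B9 are primary clinical isolates with genomically encoded colistin resistance.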
For orientation: In broth dilution the organism is exposed to a series of concentrations in liquid medium.

In data set [2] the test system is Klebsiella pneumoniae. Briefly: Potentiation of colistin-induced antimicrobial activity against Klebsiella pneumoniae isolate C3 assessed as fold reduction in colistin MIC after 16 hrs by broth microdilution assay. Type of data set: functional. The procedure, abridged:
as §1

Data set [3] has as its system Acinetobacter baumannii. Put plainly: Antibacterial activity against Acinetobacter baumannii isolate 3941 after 16 hrs by broth microdilution assay. Format: organism-based.
Data set [4] deals with Klebsiella pneumoniae. Briefly: Potentiation of colistin-induced antimicrobial activity against Klebsiella pneumoniae isolate B9 assessed as fold reduction in colistin MIC after 16 hrs by broth microdilution assay. Format: functional. The procedure, abridged:
as §1

Data set [5] relates to Acinetobacter baumannii. Put plainly: Antibacterial activity against Acinetobacter baumannii ATCC 17978 expressing mcr1 gene after 16 hrs by broth microdilution assay. Type of data set: organism-based. Conditions: in vitro.
Data set [6] relates to Escherichia coli. Briefly: Antibacterial activity against Escherichia coli ATCC 25922 expressing mcr1 gene after 16 hrs by broth microdilution assay. Format: organism-based. Conditions: in vitro.
Data set [7] deals with Acinetobacter baumannii. Put plainly: Antibacterial activity against Acinetobacter baumannii ATCC 17978 after 16 hrs by broth microdilution assay. Format: organism-based.
Data set [8] concerns Staphylococcus aureus. Put plainly: Antibiofilm activity against methicillin-resistant Staphylococcus aureus ATCC 43300 assessed induction of dispersion of preformed biofilm after 24 hrs by crystal violet staining based method. Format: functional, organism-based. Conditions: ATCC 43300, 24 h.
Data set [9] relates to Acinetobacter baumannii. Put plainly: Antibacterial activity against Acinetobacter baumannii ATCC 19606 after 16 hrs by broth microdilution assay. Conditions: for MIC: […]. Type of data set: organism-based, ATCC 19606 = CIP 70.34 = JCM 6841.
Data set [10] deals with Staphylococcus aureus. Briefly: Inhibition of biofilm formation in methicillin-resistant Staphylococcus aureus ATCC 43300 after 24 hrs by crystal violet staining based method. Type of data set: functional, organism-based. Conditions: ATCC 43300, 24 h. The procedure, abridged:
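Read-out is the IC50, taken as the compound concentration that inhibits 50% of MRSA 43300 biofilm formation.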

Data set [11] has as its system Klebsiella pneumoniae. Put plainly: Potentiation of colistin-induced antimicrobial activity against Klebsiella pneumoniae isolate B9 after 16 hrs in presence of 0.01% triton X-100 by broth microdilution assay. Type of data set: functional, organism-based.
For data set [12], the system named is Klebsiella pneumoniae. Briefly: Antibacterial activity against Klebsiella pneumoniae ATCC 2146 expressing NDM1 gene after 16 hrs by broth microdilution assay. Type of data set: organism-based. Conditions: for MIC: […]; for Activity: in vitro.
Data set [13] has as its system Acinetobacter baumannii. Put plainly: Antibacterial activity against Acinetobacter baumannii isolate 5075 after 16 hrs by broth microdilution assay. Format: organism-based.
The test system of data set [14] is Klebsiella pneumoniae. Put plainly: Potentiation of colistin-induced antimicrobial activity against Klebsiella pneumoniae ATCC 2146 expressing NDM1 gene assessed as fold reduction in colistin MIC after 16 hrs by broth microdilution assay. Format: functional. The procedure, abridged: as §1
Data set [15] relates to Staphylococcus aureus. Briefly: Antibacterial activity against methicillin-resistant Staphylococcus aureus ATCC 43300 after 16 hrs by broth microdilution assay. Conditions: ATCC 43300, 16 h. Type of data set: functional.
For data set [16], the system named is Acinetobacter baumannii. Put plainly: Antibacterial activity against Acinetobacter baumannii isolate 4106 after 16 hrs by broth microdilution assay. Type of data set: organism-based.
In data set [17] the test system is Staphylococcus aureus. Put plainly: Potentiation of vancomycin-induced antibacterial activity against methicillin-resistant Staphylococcus aureus ATCC 43300 assessed as dispersion of preformed biofilm after 24 hrs by crystal violet staining based method. Type of data set: functional, organism-based. Conditions: ATCC 43300, 24 h.
Data set [18] has as its system Acinetobacter baumannii. Put plainly: Potentiation of colistin-induced antimicrobial activity against Acinetobacter baumannii ATCC 19606 assessed as fold reduction in colistin MIC after 16 hrs by broth microdilution assay. Format: functional, ATCC 19606 = CIP 70.34 = JCM 6841. The gist of the method:
as §1

For data set [19], the system named is Acinetobacter baumannii. Put plainly: Potentiation of colistin-induced antimicrobial activity against Acinetobacter baumannii isolate 5075 assessed as fold reduction in colistin MIC after 16 hrs by broth microdilution assay. Format: functional. The procedure, abridged:
as §1

Data set [20] has as its system Acinetobacter baumannii. Briefly: Potentiation of colistin-induced antimicrobial activity against Acinetobacter baumannii isolate 3941 after 16 hrs by broth microdilution assay. Format: functional, organism-based. The procedure, abridged: as §1
For data set [21], the system named is Escherichia coli. Put plainly: Potentiation of colistin-induced antimicrobial activity against Escherichia coli ATCC 25922 expressing mcr1 gene assessed as fold reduction in colistin MIC after 16 hrs by broth microdilution assay. Format: functional. The gist of the method: as §1
For data set [22], the system named is Acinetobacter baumannii. Put plainly: Potentiation of colistin-induced antimicrobial activity against Acinetobacter baumannii isolate 4106 after 16 hrs in presence of 0.01% triton X-100 by broth microdilution assay. Format: functional, organism-based.
Data set [23] has as its system Klebsiella pneumoniae. Put plainly: Antibacterial activity against Klebsiella pneumoniae isolate B9 after 16 hrs by broth microdilution assay. Conditions: in vivo.
Data set [24] deals with Acinetobacter baumannii. Put plainly: Potentiation of colistin-induced antimicrobial activity against Acinetobacter baumannii ATCC 17978 assessed as fold reduction in colistin MIC after 16 hrs by broth microdilution assay. Format: functional. The procedure, abridged: as §1
Data set [25] deals with Klebsiella pneumoniae. Put plainly: Potentiation of colistin-induced antimicrobial activity against Klebsiella pneumoniae isolate B9 after 16 hrs by broth microdilution assay. Format: functional, organism-based. The procedure, abridged:
as §1

Data set [26] has as its system Escherichia coli. Put plainly: Antibacterial activity against Escherichia coli ATCC 25922 after 16 hrs by broth microdilution assay. Type of data set: organism-based.
Data set [27] has as its system Acinetobacter baumannii. Briefly: Potentiation of colistin-induced antimicrobial activity against Acinetobacter baumannii ATCC 17978 expressing mcr1 gene assessed as fold reduction in colistin MIC after 16 hrs by broth microdilution assay. Type of data set: functional. The gist of the method:
as §1

For data set [28], the system named is Klebsiella pneumoniae. Put plainly: Antibacterial activity against Klebsiella pneumoniae isolate C3 after 16 hrs by broth microdilution assay. Conditions: for MIC: […].
The test system of data set [29] is Escherichia coli. Put plainly: Potentiation of colistin-induced antimicrobial activity against Escherichia coli ATCC 25922 assessed as fold reduction in colistin MIC after 16 hrs by broth microdilution assay. Format: functional. The procedure, abridged: as §1
In data set [30] the test system is Enterococcus faecium. Briefly: Antibacterial activity against vancomycin-resistant Enterococcus faecium ATCC 51559 after 16 hrs by broth microdilution assay. Type of data set: functional. Conditions: ATCC 51559, 16 h.
Data set [31] relates to Staphylococcus aureus. Briefly: Antibacterial activity against methicillin-resistant Staphylococcus aureus ATCC 1556 after 16 hrs by broth microdilution assay. Type of data set: functional. Conditions: ATCC 1556, 16 h.
Data set [32] deals with Staphylococcus aureus. Briefly: Antibacterial activity against methicillin-resistant Staphylococcus aureus ATCC 6538 after 16 hrs by broth microdilution assay. Conditions: ATCC 6538, 16 h. Format: functional.
In data set [33] the test system is Staphylococcus aureus. Briefly: Antibiofilm activity against methicillin-resistant Staphylococcus aureus ATCC 43300 assessed as dispersion of preformed biofilm at 80 uM after 24 hrs by crystal violet staining based method relative to control. Type of data set: functional.
Data set [34] has as its system Staphylococcus aureus. Briefly: Effect on planktonic growth of methicillin-resistant Staphylococcus aureus ATCC 43300 at 60 uM after 16 hrs by broth microdilution assay. Format: organism-based.
The test system of data set [35] is Staphylococcus aureus. Briefly: Antibiofilm activity against methicillin-resistant Staphylococcus aureus ATCC 43300 at < 60 uM after 16 hrs by broth microdilution assay. Format: functional, organism-based.

The source made the active and inactive calls. The calls are words filed in the database; no cut-off is given here.

For orientation: EC50 means the concentration at which the effect is half-maximal. For orientation: IC50 means the midpoint of a concentration-inhibition curve. The low end stands for inhibition by little substance, the high end for a need for much substance. Regarding `CCNc1nccc(-c2c[nH]c3ccc(Br)cc23)n1.Cl`, the “fold change (FC)” value came out at 512 in [1]; 512 in data set [2]; 512 in data set [4]; 16 in [14]; 16 in data set [18]; 16 in data set [19]. Moreover, the “fold change (FC)” value is 16 in [21], 16 in data set [24], 128 in data set [27] and 8 in [29]. The MIC in data set [3], in data set [5], in data set [6], in [7], in data set [9] and in [12] was greater than 200 µM in each case. Further, the MIC in data set [13] is greater than 200 µM; in [15] it was 50 µM; in data set [16], greater than 200 µM; in data set [23] it was greater than 200 µM; in [26] it was greater than 200 µM; in [28], greater than 200 µM. In addition, the EC50 in data set [8] stood at 75.8 µM; in data set [17], 66.5 µM. Further, in data set [10], the IC50 was determined as 24.6 µM. Further, the outcome in data set [11] and in data set [22] was inactive. Also, the result in [20] and in [25] was Active.
Take `Brc1ccc2[nH]cc(-c3ccnc(NCc4ccccc4)n3)c2c1.Cl`: the “fold change (FC)” value was found to be 512 in [2], 16 in data set [18] and 16 in data set [24]. Also, the MIC was greater than 200 µM in data set [3]; greater than 200 µM in data set [5]; greater than 200 µM in [6]; greater than 200 µM in data set [7]; 25 µM in data set [30]; greater than 200 µM in [9]. The MIC in [12] is greater than 200 µM; in data set [13], greater than 200 µM; in [15] it was 6.25 µM; in data set [16], greater than 200 µM; in data set [31], 6.25 µM; in [23], greater than 200 µM. The MIC in [32] is 6.25 µM; in data set [26] it was greater than 200 µM; in data set [28], greater than 200 µM. In addition, the EC50 in data set [8] and in [17] was greater than 80 µM in each case. Besides, the IC50 in data set [10] came out at 9.62 µM. The result in data set [11] and in data set [22] was inactive. Besides, the result in [20] was Active. Also, the Activity in [33] was 26.2%.
Consider `Cl.Nc1nc(-c2c[nH]c3cc(Br)ccc23)c[nH]1`, for which the Activity result in data set [3], in [7], in [9], in [12], in [13] and in data set [16] was “Toxic” each time. For the same compound, the Activity entry in data set [23], in data set [34] and in data set [28] was “Toxic” in each case. The EC50 was 101 µM in data set [8] and greater than 100 µM in data set [17]. In [15], this compound displayed an MIC of 25 µM. The result in data set [35] was inactive.
Take `Cl.Nc1nc(-c2c[nH]c3ccc(Br)cc23)c[nH]1`: the Activity result in data set [3], in [7], in [9], in [12], in [13] and in [16] was “Toxic” each time. Further, the Activity entry in [23], in data set [34] and in [28] was “Toxic” each time. The EC50 is 102 µM in [8] and greater than 100 µM in data set [17]. The compound further returned an MIC in data set [15] of 25 µM. The result in data set [35] was inactive.
